Calls of active or inactive are those of the source. The calls are words filed in the database; no cut-off is given here.
system: HCT-116; test: Induction of apoptosis in human HCT116 cells at 4 uM after 24 hrs by Yo-Pro-1/PI staining-based FACS flow cytometric analysis; format: functional, cell-based; conditions: not given
Summary of the method: (§1)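 HCT116 cells were grown in McCoy's medium with 10% FBS at 37 °C, 5% CO2, to 50% confluence, then treated for 24 h. They were trypsinized, washed in cold PBS and brought to ~1×10^6 cells/mL. Staining was 30 min on ice with 0.1 μM Yo-Pro-1 (apoptotic) and 3 μg/mL PI (necrotic), final concentrations. Flow cytometry used 488 nm excitation. Gates were set with DMSO and 10 μM camptothecin (24 h) controls, excluding debris.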

Row | Compound | Activity
1 | C=C1CC[C@H](Cl)C(C)(C)[C@@H]1C[C@@]12OC(C)(C)[C@H](Cl)C[C@]1(Cl)C(=O)c1c(cc(O)c(C)c1O)C2=O | Active
2 | Cc1c(O)cc2c(c1O)C(=O)[C@@]1(Cl)C[C@@H](Cl)C(C)(C)O[C@@]1(C[C@H]1C(C)(C)[C@H]3CC[C@]1(C)O3)C2=O | Active

system: HCT-116; test: Antiproliferative activity against human HCT116 cells assessed as cell viability after 72 hrs by MTS assay; format: functional, cell-based; conditions: HCT-116, 72 h
Summary of the method: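 HCT-116 cells plated, left overnight at 37 °C in 5% CO2/air, then given compound from 10 mg/mL DMSO stock at 100 μM top concentration with serial dilution. After 72 h, MTS/PMS added for 3 h and formazan read at 490 nm. IC50 with 95% CI calculated from viability. Etoposide positive control, DMSO negative control.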

Row | Compound | IC50
3 | CC1=C(O)C2=C(C(=O)[C@]3(C[C@H]4C(C)(C)[C@@H](Cl)CC[C@]4(C)O)OC(C)(C)[C@H](Cl)C[C@]3(Cl)C2=O)C(=[N+]=[N-])C1=O | < 1 µM
4 | C=C1CC[C@H](Br)C(C)(C)[C@@H]1C[C@@]12OC(C)(C)[C@H](Cl)C[C@]1(Cl)C(=O)c1c(O)cc(O)cc1C2=O | 3 µM
5 | Cc1c(O)cc2c(c1O)C(=O)C1C[C@@H](Cl)C(C)(C)O[C@@]1(C[C@H]1C(C)(C)[C@@H](Cl)CC[C@]1(C)O)C2=O (stereo partly drawn) | > 100 µM
6 | C=C1CC[C@H](Cl)C(C)(C)[C@@H]1C[C@@]12OC(C)(C)[C@H](Cl)C[C@]1(Cl)C(=O)C1=C(C2=O)C(=[N+]=[N-])C(=O)C(C)=C1O | < 1 µM
7 | Cc1c(O)cc2c(c1O)C(=O)C1=C[C@@H](Cl)C(C)(C)O[C@@]1(C[C@H]1C(C)(C)[C@@H](Cl)CC[C@]1(C)O)C2=O | > 100 µM
8 | COc1cc([C@@H]2c3cc4c(cc3[C@@H](O[C@@H]3O[C@@H]5CO[C@@H](C)O[C@H]5[C@H](O)[C@H]3O)[C@H]3COC(=O)[C@H]23)OCO4)cc(OC)c1O [ETOPOSIDE] | 1 µM
9 | Cc1c(O)cc2c(c1O)C(=O)[C@@]1(Cl)C[C@@H](Cl)C(C)(C)O[C@@]1(C[C@H]1C(C)(C)[C@H]3CC[C@]1(C)O3)C2=O | 17 µM
10 | Cc1c(O)cc2c(c1O)C(=O)[C@@]1(Cl)C[C@@H](Br)C(C)(C)O[C@@]1(C[C@H]1C(C)(C)[C@H]3CC[C@]1(C)O3)C2=O | > 100 µM
11 | C=C1CC[C@H](Cl)C(C)(C)[C@@H]1C[C@@]12OC(C)(C)[C@H](Cl)C[C@]1(Cl)C(=O)c1c(O)cc(O)cc1C2=O | 2 µM

The remaining compounds from weak to strong by IC50, led by results:

Row | IC50 | Compound
12 | 49 µM | Cc1c(O)cc2c(c1O)C(=O)[C@H]1C[C@@H](Br)C(C)(C)O[C@@]1(C[C@H]1C(C)(C)[C@@H](Br)CC[C@]1(C)O)C2=O
13 | 15 µM | Cc1c(O)cc2c(c1O)C(=O)[C@@]1(Cl)C[C@@H](Cl)C(C)(C)O[C@@]1(C[C@H]1C(C)(C)[C@@H](Cl)CC[C@]1(C)O)C2=O
14 | 10 µM | CC1(C)O[C@@]2(C[C@H]3C(C)(C)[C@@H](Cl)CC[C@]3(C)O)C(=O)c3cc(O)cc(O)c3C(=O)[C@@]2(Cl)C[C@H]1Cl
15 | 6 µM | CC(C)=CCC/C(C)=C/C[C@@]12OC(C)(C)[C@H](Br)C[C@]1(Cl)C(=O)c1c(cc(O)c(C)c1O)C2=O
16 | 3 µM | C=C1CC[C@H](Cl)C(C)(C)[C@@H]1C[C@@]12OC(C)(C)[C@H](Cl)C[C@]1(Cl)C(=O)c1c(cc(O)c(C)c1O)C2=O

system: HCT-116; test: Induction of cell death in human HCT116 cells at 1 to 16 uM after 24 hrs by Yo-Pro-1/PI staining-based FACS flow cytometric analysis; format: functional; conditions: not given; summary of the method: as §1

Row | Compound | Activity
17 | Cc1c(O)cc2c(c1O)C(=O)[C@@]1(Cl)C[C@@H](Cl)C(C)(C)O[C@@]1(C[C@H]1C(C)(C)[C@@H](Cl)CC[C@]1(C)O)C2=O | Active

system: HCT-116; test: Induction of cell death in human HCT116 cells at 32 uM after 24 hrs by Yo-Pro-1/PI staining-based FACS flow cytometric analysis; format: functional; conditions: not given; summary of the method: as §1

Row | Compound | Activity
18 | C=C1CC[C@H](Cl)C(C)(C)[C@@H]1C[C@@]12OC(C)(C)[C@H](Cl)C[C@]1(Cl)C(=O)C1=C(C2=O)C(=[N+]=[N-])C(=O)C(C)=C1O | Active

system: HCT-116; test: Induction of apoptosis in human HCT116 cells after 24 hrs by Yo-Pro-1/PI staining-based FACS flow cytometric analysis; format: functional, cell-based; conditions: not given; summary of the method: as §1

Row | Compound | Activity
19 | C=C1CC[C@H](Cl)C(C)(C)[C@@H]1C[C@@]12OC(C)(C)[C@H](Cl)C[C@]1(Cl)C(=O)c1c(cc(O)c(C)c1O)C2=O | Dose-dependent effect
20 | C=C1CC[C@H](Cl)C(C)(C)[C@@H]1C[C@@]12OC(C)(C)[C@H](Cl)C[C@]1(Cl)C(=O)C1=C(C2=O)C(=[N+]=[N-])C(=O)C(C)=C1O | Dose-dependent effect
21 | Cc1c(O)cc2c(c1O)C(=O)[C@@]1(Cl)C[C@@H](Cl)C(C)(C)O[C@@]1(C[C@H]1C(C)(C)[C@@H](Cl)CC[C@]1(C)O)C2=O | Dose-dependent effect
22 | Cc1c(O)cc2c(c1O)C(=O)[C@@]1(Cl)C[C@@H](Cl)C(C)(C)O[C@@]1(C[C@H]1C(C)(C)[C@H]3CC[C@]1(C)O3)C2=O | Dose-dependent effect

system: HCT-116; test: Induction of apoptosis in human HCT116 cells at 1 to 16 uM after 24 hrs by Yo-Pro-1/PI staining-based FACS flow cytometric analysis; format: functional, cell-based; conditions: not given; summary of the method: as §1

Row | Compound | Activity
23 | Cc1c(O)cc2c(c1O)C(=O)[C@@]1(Cl)C[C@@H](Cl)C(C)(C)O[C@@]1(C[C@H]1C(C)(C)[C@@H](Cl)CC[C@]1(C)O)C2=O | Active

— ChEMBL document CHEMBL3102721, “Napyradiomycin derivatives, produced by a marine-derived actinomycete, illustrate cytotoxicity by induction of apoptosis” (J Nat Prod, 2014)
